# Experimental data taken from ChEMBL document CHEMBL1157731, “Novel KCNQ2/Q3 agonists as potential therapeutics for epilepsy and neuropathic pain” (J Med Chem, 2010).
# The source made the active and inactive calls.
# How the values were obtained:
# [1] = target: Voltage-gated potassium channel, KQT; KCNQ2(Kv7.2)/KCNQ3(Kv7.3) (Homo sapiens, UniProt O43525+O43526); assay: Activation of KCNQ2/KCNQ3 expressed in CHO cells by isotopic efflux assay; type: cell-based
# In short: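 86Rb+ flux in K+-channel-expressing cells loaded by culture in 86RbCl, then washed in EBSS. Preincubated with drug (0.01-30 μM in EBSS), then efflux stimulated by submaximal KCl (generally 7-20 mM) with drug still present. Supernatant and SDS lysate counted by Cherenkov. Percent efflux normalized to high-KCl (generally 30-135 mM) maximum. EC50 from eight-point half-log curves; mean of 2-4 determinations ± SEM.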
# Mus musculus [2] = assay: Anticonvulsant activity against maximal electroshock-induced seizures in CD1 mouse model at 30 mg/kg, po treated 30 mins before electroshock application; type: functional, organism-based; set-up: dose 30 mg/kg
# In short: (§1)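 Male CD-1 mice dosed po (10 mL/kg in 5% DMSO/95% of 0.5% HPMC/1% Tween 80) 30 min before corneal electroshock at 50 mA for 0.2 s, with 1% proparacaine in each eye. Latency to hindlimb extension recorded to 0.1 s. No extension within 6 s scored as protected (latency 6 s). Reported as protected/tested (8 per group), or EC50 derived from latency scores.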
# Rattus norvegicus [3] = assay: Anticonvulsant activity in po dosed Sprague-Dawley rat assessed as inhibition of pentylenetetrazole-induced seizure treated 30 mins before PTZ challenge; type: functional, organism-based
# In short: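 Male Sprague-Dawley rats received compound po in 0.5% methylcellulose (1 mL/kg) 30 min before PTZ 85 mg/kg sc. Latency to tonic-clonic seizure timed from PTZ injection. No seizure within 15 min scored as protected (latency 15 min). EC50 derived from latency scores.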
# Mus musculus [4] = assay: Anticonvulsant activity against maximal electroshock-induced seizures in CD1 mouse model at 10 mg/kg, po treated 30 mins before electroshock application; type: functional, organism-based; set-up: dose 10 mg/kg; in short: as §1
# Rattus norvegicus [5] = assay: Analgesic activity in Sprague-Dawley rat assessed as reduction of spinal nerve ligation-induced allodynia score at 10 mg/kg, po; type: functional; set-up: scale not given: the % may be the effect or the level left
# In short: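 Male Sprague-Dawley rats; L5 spinal nerve tightly ligated with 4.0 silk distal to the DRG under halothane, then 2-3 weeks recovery. Dosed po in 0.5% methylcellulose. Von Frey tactile withdrawal thresholds measured on a wire mesh floor, top threshold 15 g. Baseline taken just before dosing; testing at 1 and 2 h post-dose.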
# Rattus norvegicus [6] = assay: Antinociceptive activity in formalin-treated Sprague-Dawley rat model assessed as reduction in hind paw flinches at 17 mg/kg, po measured during 11 to 60 mins of phase 2 flinches; type: functional; set-up: scale not given: the % may be the effect or the level left
# In short: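 Male Sprague-Dawley rats dosed po in 0.5% methylcellulose 1 h before assay. A 0.5 g metal band was glued to the right hind paw 1 h beforehand. 2.5% formalin (50 μL) was injected sc into the dorsal right hind paw. An electromagnetic detector counted flinches for 60 min; phase II is 11-60 min post-injection.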
# Rattus norvegicus [7] = assay: Antinociceptive activity in formalin-treated Sprague-Dawley rat model assessed as reduction in hind paw flinches at 100 mg/kg, iv measured during 11 to 60 mins of phase 2 flinches; type: functional; set-up: scale not given: the % may be the effect or the level left
# In short: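 Formalin test in male Sprague-Dawley rats fitted with a 0.5 g metal band on the right hind paw. Rats received 50 μL of 2.5% formalin sc into the dorsal right hind paw and were placed unrestrained over an electromagnetic detector. Flinches were counted for 60 min, with phase II defined as 11-60 min.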
# Rattus norvegicus [8] = assay: Analgesic activity in Sprague-Dawley rat assessed as reduction of spinal nerve ligation-induced allodynia score at 100 mg/kg, iv; type: functional; set-up: scale not given: the % may be the effect or the level left
# In short: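 L5 spinal nerve ligation (4.0 silk, distal to DRG, halothane anesthesia) in male Sprague-Dawley rats, with 2-3 weeks recovery. Tactile allodynia read as von Frey paw withdrawal threshold on a wire mesh floor, capped at 15 g. Baseline measured right before dosing; behaviour tested 1 and 2 h after administration.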
# Mus musculus [9] = assay: Anticonvulsant activity against maximal electroshock-induced seizures in CD1 mouse model at 20 mg/kg, po treated 30 mins before electroshock application; type: functional, organism-based; set-up: dose 20 mg/kg; in short: as §1
# Mus musculus [10] = assay: Anticonvulsant activity against maximal electroshock-induced seizures in CD1 mouse model at 30 mg/kg, ip treated 15 mins before electroshock application; type: functional, organism-based; set-up: dose 30 mg/kg
# In short: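 Male CD-1 mice dosed ip at 30 mg/kg (10 mL/kg in 5% DMSO/95% of 0.5% HPMC/1% Tween 80) 15 min before corneal electroshock (50 mA, 0.2 s, 1% proparacaine in eyes). Hindlimb extension latency measured; no extension by 6 s counted as protected. Reported as protected/tested out of 8 mice.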
# Chain of Voltage-gated potassium channel, KQT; KCNQ2(Kv7.2)/KCNQ3(Kv7.3) (O43526 whole entry): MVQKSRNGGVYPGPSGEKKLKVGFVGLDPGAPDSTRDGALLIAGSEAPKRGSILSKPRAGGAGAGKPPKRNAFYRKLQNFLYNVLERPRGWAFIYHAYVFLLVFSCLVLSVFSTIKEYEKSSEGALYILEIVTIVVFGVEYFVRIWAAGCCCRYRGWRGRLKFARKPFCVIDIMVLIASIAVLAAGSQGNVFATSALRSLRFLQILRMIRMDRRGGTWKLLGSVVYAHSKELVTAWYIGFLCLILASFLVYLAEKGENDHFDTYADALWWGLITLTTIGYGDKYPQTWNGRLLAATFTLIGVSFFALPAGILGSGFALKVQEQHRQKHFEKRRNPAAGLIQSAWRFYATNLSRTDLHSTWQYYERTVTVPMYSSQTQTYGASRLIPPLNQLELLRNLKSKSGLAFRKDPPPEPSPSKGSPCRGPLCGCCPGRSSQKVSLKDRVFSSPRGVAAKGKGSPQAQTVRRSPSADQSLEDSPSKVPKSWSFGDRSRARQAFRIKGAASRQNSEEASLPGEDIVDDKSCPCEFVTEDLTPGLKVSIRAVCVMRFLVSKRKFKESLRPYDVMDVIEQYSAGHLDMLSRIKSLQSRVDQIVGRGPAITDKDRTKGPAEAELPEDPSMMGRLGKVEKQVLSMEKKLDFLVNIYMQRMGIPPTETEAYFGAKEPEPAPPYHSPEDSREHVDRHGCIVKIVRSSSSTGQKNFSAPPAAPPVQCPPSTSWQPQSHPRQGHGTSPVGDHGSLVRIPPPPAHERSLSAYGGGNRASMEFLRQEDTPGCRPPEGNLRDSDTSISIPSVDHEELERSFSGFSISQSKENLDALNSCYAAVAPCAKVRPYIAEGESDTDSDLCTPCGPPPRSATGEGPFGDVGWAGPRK
# Chain of Voltage-gated potassium channel, KQT; KCNQ2(Kv7.2)/KCNQ3(Kv7.3) (O43525 whole entry): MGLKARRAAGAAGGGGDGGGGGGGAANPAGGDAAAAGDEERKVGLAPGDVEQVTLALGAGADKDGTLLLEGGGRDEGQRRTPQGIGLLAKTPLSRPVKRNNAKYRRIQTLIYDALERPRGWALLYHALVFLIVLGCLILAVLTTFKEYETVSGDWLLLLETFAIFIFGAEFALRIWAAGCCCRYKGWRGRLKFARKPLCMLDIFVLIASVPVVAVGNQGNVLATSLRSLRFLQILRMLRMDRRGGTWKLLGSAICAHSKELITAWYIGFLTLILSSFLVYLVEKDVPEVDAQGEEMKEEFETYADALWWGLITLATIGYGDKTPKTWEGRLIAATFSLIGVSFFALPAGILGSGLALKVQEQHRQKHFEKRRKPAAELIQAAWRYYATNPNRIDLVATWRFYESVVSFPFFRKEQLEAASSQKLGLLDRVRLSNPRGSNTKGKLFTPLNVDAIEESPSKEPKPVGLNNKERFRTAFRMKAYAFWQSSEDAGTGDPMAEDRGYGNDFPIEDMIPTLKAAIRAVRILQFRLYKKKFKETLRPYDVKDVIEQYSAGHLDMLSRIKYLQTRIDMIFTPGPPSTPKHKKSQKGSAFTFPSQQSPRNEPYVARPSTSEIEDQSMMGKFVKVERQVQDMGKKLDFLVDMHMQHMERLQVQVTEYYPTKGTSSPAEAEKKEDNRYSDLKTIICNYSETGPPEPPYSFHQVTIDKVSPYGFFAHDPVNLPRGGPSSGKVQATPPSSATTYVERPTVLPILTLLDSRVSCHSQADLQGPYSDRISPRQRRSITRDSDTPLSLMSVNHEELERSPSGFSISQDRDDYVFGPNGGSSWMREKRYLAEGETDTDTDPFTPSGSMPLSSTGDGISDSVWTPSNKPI
SMILES,EC50 [1] [nM],also measured
Cn1/c(=N/NC(=O)C23CC4CC(CC(C4)C2)C3)sc2c(C(F)(F)F)cccc21,2080,
Cn1/c(=N/NC(=O)C23CC4CC(CC(C4)C2)C3)sc2cc(F)cc(F)c21,160,
Cn1/c(=N/NC(=O)C23CC4CC(CC(C4)C2)C3)sc2cc(F)ccc21,28,Activity (Mus musculus [2]): inactive
Cn1/c(=N/NC(=O)C23CC4CC(CC(C4)C2)C3)sc2ccccc21,27,
CN(/N=c1\sc2ccccc2n1C)C(=O)C12CC3CC(CC(C3)C1)C2,> 10000,
Cn1/c(=N/NC(=O)C2CCOC2)sc2cc(OC(F)(F)F)ccc21 (centres undefined),6730,
Cn1/c(=N/NC(=O)C2CCCCC2)sc2cc(OC(F)(F)F)ccc21,28,
Cn1/c(=N/NC(=O)C(C)(C)C)sc2cc(OC(F)(F)F)ccc21,710,EC50 (Rattus norvegicus [3]): 3.8 mg/kg; Activity (Mus musculus [4]): inactive
CCOC(=O)Nc1ccc(NCc2ccc(F)cc2)cc1N [EZOGABINE],,Activity (Rattus norvegicus [5]): 0%; Activity (Rattus norvegicus [6]): 49%
NCC1(CC(=O)O)CCCCC1 [GABAPENTIN],,Activity (Rattus norvegicus [7]): 61%; Activity (Rattus norvegicus [8]): 70%
Cn1/c(=N/NC(=O)C23CC4CC(CC(C4)C2)C3)sc2cccc(F)c21,380,
Cn1/c(=N/NC(=O)C23CC4CC(CC(C4)C2)C3)sc2cccc(C(F)(F)F)c21,91,
CCn1/c(=N/NC(=O)C23CC4CC(CC(C4)C2)C3)sc2ccccc21,570,
Cn1/c(=N/NC(=O)C23CC4CC(CC(C4)C2)C3)oc2ccccc21,2700,
Cn1/c(=N/NC(=O)C23CC4CC(CC(C4)C2)C3)sc2c(F)cccc21,98,Activity (Mus musculus [9]): inactive
Cn1/c(=N/NC(=O)OC2CCCC2)sc2cc(OC(F)(F)F)ccc21,29,
Cn1/c(=N/NC(=O)c2cccc(F)c2)sc2cc(OC(F)(F)F)ccc21,100,
Cn1/c(=N/NC(=O)C2CCCC2)sc2cc(OC(F)(F)F)ccc21,62,Activity (Mus musculus [9]): inactive
Cn1/c(=N/NC(=O)C23CC4CC(CC(C4)C2)C3)sc2cc(C(F)(F)F)ccc21,160,Activity (Mus musculus [2]): inactive
Cn1/c(=N/NC(=O)C23CC4CC(CC(C4)C2)C3)sc2ccc(C(F)(F)F)cc21,53,Activity (Mus musculus [2]): inactive
Cn1/c(=N/NC(=O)OC(C)(C)C)sc2cc(OC(F)(F)F)ccc21,23,Activity (Mus musculus [4]): Active
CC(=O)N/N=c1\sc2cc(OC(F)(F)F)ccc2n1C,> 10000,
Cn1/c(=N/NC(=O)C23CC4CC(CC(C4)C2)C3)sc2cc(F)c(F)cc21,21,
Cn1/c(=N/NC(=O)c2ccco2)sc2cc(OC(F)(F)F)ccc21,500,
Cn1/c(=N/NC(=O)c2ccccc2)sc2cc(OC(F)(F)F)ccc21,260,
Cn1/c(=N/NC(=O)C2CCCO2)sc2cc(OC(F)(F)F)ccc21 (centres undefined),5570,
Cn1/c(=N/NC(=O)C23CC4CC(CC(C4)C2)C3)sc2cc(OC(F)(F)F)ccc21,25,Activity (Mus musculus [10]): Active
Cn1/c(=N/NC(=O)c2ccc(F)cc2)sc2cc(OC(F)(F)F)ccc21,44,
